Assay outcomes: PubChem, several laboratories
BAP1 inh: inhibitors of BAP1 deubiquitinase, primary screen, biochemical, Ub-AMC fluorescence, kinetic; calls only at 20 µM; 0.48% of 72,000 active; recombinant BAP1, Ub-AMC hydrolysis fluorescence kinetic; stronger effect = lower value; Ubiquitin carboxyl-terminal hydrolase BAP1 (Homo sapiens), Q92560;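 active = activity remaining at or below 50% of control, provided the compound also passes the data quality filters; inactive = the rest, including low values that fail the filters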;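 note: 100% = DMSO wells rate and 0% = substrate alone blank rate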
Her2 expr inh: inhibitors of Her2 protein expression, primary screen, SKBR-3 cells, AlphaScreen, 66K library | SKBR-3 HER2 protein level, 18-24 h; stronger effect = lower value | HER2 level % of control, % at 10 µM | 0.69% of 65,000 active;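 active = HER2 level under 5% of the carrier-only control; inconclusive = no clear call, values can overlap the other calls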;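 note: 100% = DMSO carrier and 0% = 500 nM PU-H71 HSP90 inhibitor; lower value means stronger loss of Her2 protein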
M1 antagonist: antagonists of rat M1 muscarinic receptor; AID 628, 2007; Muscarinic acetylcholine receptor M1 (Rattus norvegicus), P08482; CHO-M1 cells, Fluo-4 calcium, ACh EC80 antagonist mode; stronger effect = lower value; 3.4% of 64,000 active; B-score at 10 µM;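 active = calcium fluorescence response, raw or row-and-column corrected B-score, differing from the plate sample mean either way at a set confidence level, mostly lower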
Target sequence (P08482 whole entry, looked up): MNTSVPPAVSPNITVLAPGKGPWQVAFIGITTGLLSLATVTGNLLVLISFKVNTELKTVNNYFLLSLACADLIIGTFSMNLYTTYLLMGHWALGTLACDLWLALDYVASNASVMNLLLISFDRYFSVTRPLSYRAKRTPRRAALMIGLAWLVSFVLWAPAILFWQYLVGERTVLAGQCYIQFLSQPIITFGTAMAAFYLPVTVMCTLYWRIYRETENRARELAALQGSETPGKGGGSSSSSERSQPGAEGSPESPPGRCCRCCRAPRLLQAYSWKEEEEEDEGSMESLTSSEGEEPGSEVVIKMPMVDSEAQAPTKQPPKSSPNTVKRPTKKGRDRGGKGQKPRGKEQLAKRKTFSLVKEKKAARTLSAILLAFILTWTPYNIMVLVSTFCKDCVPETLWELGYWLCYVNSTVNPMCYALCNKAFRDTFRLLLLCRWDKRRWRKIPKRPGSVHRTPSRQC
HEK293 NFkB inh: inhibitors of PMA/ionomycin-induced NF-kB reporter, primary screen, antigen receptor NF-kB inhibitor project, cell-based, HEK-293 luciferase reporter, luminescence. HEK-293 NF-kB luciferase reporter. 0.21% of 62,000 active. inhibition, % at 3 µM;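 active = inhibition above the mean of all tested compounds plus 3 SD, cut at about 40% in these data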;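 note: 0% = stimulated DMSO wells and 100% = 10 µM reference inhibitor 5653914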
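Material: HEK-293 cells with stable firefly luciferase reporter driven by four HIV NF-kB elements / Also added: PMA plus ionomycin mix as NF-kB-activating stimulus / Compound dosing: 3 µM once, 0.30% DMSO / Times: 1 h pretreatment, 16 h stimulation, 37 °C / Signal: luminescence / Evaluation: per-plate % inhibition versus controls / Benchmarks: DMSO and 10 µM reference inhibitor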
JNK3 inh: JNK3 kinase activity inhibitors, primary screen, biochemical, human, purified enzyme | inhibition, % at 8 µM | 0.61% of 60,000 active | HTS | Mitogen-activated protein kinase 10 (Homo sapiens), P53779; in the data active = inhibition above about 17%;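 note: 0% = DMSO and 100% = reference inhibitor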
M1 agonist: M1 muscarinic receptor agonists, primary screen, CHO-M1 cells, Fluo-4 calcium, agonist mode. Fluo-4 calcium fluorescence; stronger effect = higher value. B-score at 10 µM. 3% of 64,000 active. AID 626, 2007;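 active = fluorescence rise, raw or as B-score row- and column-corrected plate score, outside the 99.7% band of its plate's samples, either direction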
M1 ag confirm: rat M1 muscarinic receptor agonists, confirmation, CHO-M1 cells, Fluo-4 calcium, duplicate retest; 19% of 1,700 active; Fluo-4 calcium fluorescence, agonist mode; actives lie on both sides; fluorescence change (max-min) at 10 µM; AID 1488, 2009; shares compounds with M1 agonist;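 active = fluorescence change differs from the solvent-only DMSO control mean at a set confidence level in both duplicate runs; inconclusive = differs from solvent-only control mean in just one of two runs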;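 note: an EC20 dose of acetylcholine follows compound addition during the same imaging run; raw fluorescence intensity difference in instrument units with no normalization to controls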
M4 ag counter: agonist activity at rat M4 receptor, confirmation, counter-screen for M1 allosteric modulator project, cell-based, agonist mode; shares compounds with M1 agonist; CHO M4/Gqi5 cells, Fluo-4 calcium fluorescence; actives lie on both sides; fluorescence change (max-min) at 10 µM; 9% of 1,700 active; AID 1741, 2009;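 active = fluorescence change differing from the plate's solvent-only control wells at 99.7% confidence in both duplicates, whether higher or lower; inconclusive = differs from solvent controls in only one of two duplicates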
An asterisk follows results filed as active; i = inactive; ? = inconclusive; · = not tested or not shown. Compounds with a hit are over-represented: about 6.6% of the library has one in this group of screens.

SMILES	BAP1 inh	Her2 expr inh	M1 antagonist	HEK293 NFkB inh	JNK3 inh	M1 agonist	M1 ag confirm	M4 ag counter
CCOc1cccc(C(=O)Nc2cccc(-c3nc4ncccc4o3)c2C)c1	i	112	0.11	8	-6	4.2*	?	-80*
CN(Cc1ccccc1)Cc1c(O)ccc2c(=O)c(Oc3ccccc3Br)c(C(F)(F)F)oc12	i	·	·	·	·	·	·	·
CC(=O)NCCc1ccc(S(=O)(=O)N2CCOCC2)cc1	i	114	0.75	0	-12	2.2*	-3	-36
Cc1ccc(S(=O)(=O)Cc2ccc(C(=O)N3CCN(c4ccc(F)cc4)CC3)o2)cc1	i	39	-0.012	1	1	0.57	·	·
COc1cccc(-c2cc(C(F)(F)F)n3ncc(C(=O)NCC4CCCO4)c3n2)c1 (configuration not stated)	i	66	-1.9	5	1	6.6*	?	-54
CCN1CCN(c2cc(C)c3cc(NC(=O)c4ccc(Br)o4)ccc3n2)CC1	·	112	-4.4*	9	·	3*	-4	-52
O=c1cc(-c2ccccc2)[nH]n1-c1nc2ccccc2s1	i	129	-0.83	-1	7	-1.1	·	·
O=C(NCc1ccccc1)c1noc2c1CCCCC2	i	94	-0.21	-7	11	0.49	·	·
CCN=C1SC(CC(=O)Nc2ccc(C(F)(F)F)cc2)C(=O)N1CC (configuration not stated)	i	101	-2.9*	-1	-2	12*	?	-48
COCCN1C(=O)C(CC(=O)Nc2ccc(C(C)=O)cc2)SC1=Nc1ccccc1 (configuration not stated)	i	108	0.045	9	10	3.9*	?	-53
CCSc1nnc(NC(=O)c2ccc([N+](=O)[O-])cc2)s1	i	·	·	·	·	·	·	·
O=C(Nc1ccc(Cl)c([N+](=O)[O-])c1)C1CC(=O)N(c2ccc(Cl)cc2)C1 (configuration not stated)	i	·	·	·	·	·	·	·
Cc1c(C(=O)NCCC2=CCCCC2)oc2ccc(S(=O)(=O)N3CCOCC3)cc12	·	71	-2.9*	23	·	15*	?	-54
CCOC(=O)c1ccc(NC(=O)CSc2nnc(Cn3c(=O)sc4ccccc43)n2C)cc1	i	47	0.19	11	-4	2.3*	3.5	-7
O=C(C1CCC(CNc2c(N3CCCCC3)c(=O)c2=O)CC1)N1CCN(c2ccccn2)CC1 (configuration not stated)	i	101	-0.12	7	-14	0.061	·	·
O=C(NCc1n[nH]c(=S)n1-c1ccc(Br)cc1)c1cccc2ccccc12	i	·	·	·	·	·	·	·
COCCn1nnnc1C(c1ccc(O)c(OC)c1)N1CCc2ccccc2C1 (configuration not stated)	i	70	0.0035	16	-1	4*	-10	-28
CN(C)C=Nc1c(Br)cc(Br)c2nonc12	i	58	-1.9	3	3	61*	278*	617*
O=C(CSCC(=O)N1CCCCC1)Nc1nc(-c2ccc(Cl)s2)cs1	i	96	-0.59	-7	4	4.8*	?	-30
COc1ccc2[nH]c(=O)c(CN(Cc3ccco3)Cc3nnnn3Cc3ccccc3)cc2c1	·	99	-0.18	11	-2	-0.46	·	·
Cc1cc(C)cc(OCC(=O)Nc2cccc(-c3nc4ncccc4o3)c2)c1	i	72	-0.9	4	-1	6.8*	-1.6	-7.8
C=CCn1c2ccccc2c2nnc(SCc3[nH]c(C(=O)OCC)c(C)c3C(C)=O)nc21	i	·	·	·	·	·	·	·
CCCCCCc1c(O)c2ccccc2[nH]c1=O	i	116	-0.66	2	1	13*	-10	-40
O=C(NCc1ccc(F)cc1)c1nn2c(C(F)(F)F)cc(-c3cccs3)nc2c1Br	i	·	·	·	·	·	·	·
COc1ccccc1-n1nc(C(=O)O)c2ccccc2c1=O	i	93	-0.049	15	2	6.6*	?	-30
SMILES	BAP1 inh	Her2 expr inh	M1 antagonist	HEK293 NFkB inh	JNK3 inh	M1 agonist	M1 ag confirm	M4 ag counter
CC(=O)c1c(C)[nH]c(C(=O)NCCc2cccc(C)c2)c1C	i	131	-0.1	-2	-2	-2.4*	?	?
CCOc1ccccc1N(CC(=O)N1CCC(C)CC1)S(=O)(=O)c1ccccc1	i	·	·	·	·	·	·	·
CCCOc1nc2c(c(=O)n(C)c(=O)n2C)n1Cc1cccc2ccccc12	·	92	-0.7	12	·	3.6*	?	-32
COc1ccc(C2C3=C(CC(C)(C)CC3=O)Nc3c2c(=O)[nH]c(=O)n3Cc2ccccc2)cc1 (configuration not stated)	i	81	0.24	-3	3	2.7*	7.1	-35
COc1ccc(NC(=O)Nc2ccc3c(c2)N(C)C(=O)CS3)cc1OC	i	90	-1.5	11	7	3.1*	?	-28
O=C(O)c1cccc(NC(=O)c2ccc(N3C(=O)c4ccc([N+](=O)[O-])cc4C3=O)cc2)c1	i	·	·	·	·	·	·	·
N#C/C(=C(/O)COC(=O)c1ccc2c(c1)OCCO2)c1nc2ccccc2[nH]1	·	109	0.4	9	-4	1.7	·	·
Cc1nnc(C)n1/N=C/c1cc(Br)ccc1O	i	112	-0.56	16	-5	8.2*	22	7.8
Cc1cc2ccccc2c(=O)n1CC(=O)NCC(=O)N1CCCC1	i	80	-1.4	9	3	0.45	·	·
O=C(CSc1nnc(-c2ccccc2)n1Cc1ccco1)Nc1ccc2c(c1)OCCO2	i	95	-0.018	-1	-8	3.5*	-11	-40
Clc1ccc(OCCN2CCN(c3ncnc4sccc34)CC2)cc1	i	115	-3.3*	62*	-2	4.5*	15	-21
